Data from the EternaBench riboswitch data.

Test system: MS2 coat protein
Test: apparent Kd, MS2 coat protein; higher = weaker binding; RNA-MaP array; FMN 200 µM where present
In short: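 Binding was read on Illumina sequencing-chip clusters where stalled E. coli RNA polymerase had transcribed each design. A titration of SNAP-549-labelled MS2 coat protein began at 0.7 or 1.5 nM and doubled to 3 µM, once without ligand and once with constant ligand, in 100 mM Tris-HCl pH 7.5, 80 mM KCl, 4 mM MgCl2, BSA, DTT, yeast tRNA and Tween-20. The apparent Kd is the median of filtered per-cluster binding-curve fits, based on green signal normalised to red-channel RNA signal and control-cluster median Fmax.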

[1] = designed as: ON switch for flavin mononucleotide, no ligand
[2] = ligand present: flavin mononucleotide, designed as: ON switch for flavin mononucleotide
[3] = designed as: OFF switch for flavin mononucleotide, no ligand
[4] = ligand present: flavin mononucleotide, designed as: OFF switch for flavin mononucleotide

Sequence	apparent Kd [1] [nM]	apparent Kd [2] [nM]	apparent Kd [3] [nM]	apparent Kd [4] [nM]
GUCGGAAACGACAAAAGUAUGGAUCCAGAAGGCAUGACACAUGAGGAUCACCCAUGUCUAAGACAUGAGGAUAUGGAUCCAUAC	5.24	3.67		
AGAAAACGAGGAUAUACGUGCAUAUUCUCGCCCAAUGGGCAACAUGAGGAUCACCCAUGUAGAAGGCGUAAAGA			37.4	71.7
CAGCGAAAGCUGAAUCUGUAGAGAGAGGAUAUACAAGAAUAAGUCCAUACAUGAGGAUCACCCAUGUAGAAGGCUCUCUACAGU			7.28	25.4
GUCAGCUCGUGAGGAUAUACAUGUGCUGGAUACAGCAUUAAAUUUUUCACAUGAGGAUCACCCAUGUAGAAGGCACGAGCUGAU			19.2	49.6
AGUAUACAUGAGGAUCACCCAUGUCUGUAACGGACAGGAUAUGCGUUGCAUCACUGUAAUGCAGAAGGGUCCUGUA	296	45.2		
AAAAAGGCAGGAUAUACAUGAGGAUCACCCAUGUGAAAAAAAAAAAAAAAAAAAAAGUGUAGAAGGGUCAAAAA			56.9	46.7
UUUACGUGAGGAUAUGCGAAUAGAACGUAAGACAUACAGACGCAGAAGGCACAUGAGGAUCACCCAUGUGAACC			20.5	41.4
CUUUUGUGAGGAUAUCAGUAGUAAAAUAAUAAAUAUACUACUGAGAAGGCACAUGAGGAUCACCCAUGUUCCUC			37.8	233
GUCCUCAGCGAGGAUAUCGGGCGGGUUUUUGUUUGAGAAGGCGUGACAUGAGGAUCACCCAUGUGGCGCGUGGG			51.2	82.3
UUAUGUUUUGUAGGAUAUCAUAAGUUAUGUAUUAUAAUUGAAAUUUUGUUAUGAGAAGGACAUUUACAUGAGGAUCACCCAUGU			13.6	9.96
GAUAUGAUGUGAGGAUAUGCUGAGGAUACUUCAGCAGAAGGCACAUGAGGAUCACCCAUGUACACUUAUCAUAAAUACCAUAUC			12.7	19
GACACGUAAGGAUAUUGAGGGUAGAUGUGAGUCUAGCCCGGCAAGAAGGUACAUGAGGAUCACCCAUGUCCCGG			13.6	17
UAAUAAUAAUAAUAGCAGAAUUACAUGAGGAUCACCCAUGUAUAGGAUAUCGUCAGGAAUACUGACGAGAAGGAUACAAACUGC			17.6	21.9
AGGUAACAUGAGGAUCACCCAUGUCAGGAUAUCAUGAAGAUUAGAUUAGAGGAGAGGUUGAGAAGGGACUAUAU			55.6	49.5
AAUUGACACGUAGGAUAUCGAUCUAUAUUAACUCGAGAAGGACGUACAUGAGGAUCACCCAUGUUUAAUGGAGUAGAUAUGUUG			82.8	308
UUGGACGUCGUAGGAUAUGUUGGAUAUUCCUACAUGAGGAUCACCCAUGUUGACAUGGAAGAAGGACAGAAGGACGAUGUCCAU	5.08	4.49		
AAAACUGGAGGAUAUACAUGAGGAUCACCCAUGUGUGGGUAGGCUGUGUCGGCGUCAGGUAGAAGGCCACAAAA			92.3	136
AAGUCGUGAGGAUAUACAUGGAUAUACAUUUAUGUGGACCUACAUGAGGAUCACCCAUGUAGAAGGCACGACUA			196	93.5
GUCGAGUGAGGAUAUGGUGAGUAGUGCCAGAGCGCUGCUCACCAGAAGGCACAUGAGGAUCACCCAUGUAUAGC			16.8	29.9

Sequence	apparent Kd [1] [nM]	apparent Kd [2] [nM]	apparent Kd [3] [nM]	apparent Kd [4] [nM]
GGGACUUACGAGAAGGGCUACAUGAGGAUCACCCAUGUAAAUCUUCGGGUAGCAGGAUAUCGGCGGCUACAGGAGGGCCAAGUC			14.3	90.7
AGGUGACAUGAGGAUCACCCAUGUAAGGAUAUACGGUUAGUGGAGAGUUGGAGGAGAGGUAGAAGGUACGGAGC			249	194
CCAUAAUUGAUCCAAUUUUACAACAUGAGGAUCACCCAUGUGCAGGAUAUCGUGAAAGUUAAAUACGAGAAGGGCAAGAACUGC			560	356
AAAUCCUACGAAGGAUAUACAAACAUGAGGAUCACCCAUGUGUGUUUCGUGUAACUGGAAUUCGGGUAGAAGGUCGUAGACAUA			33.2	20.8
UCAAGUAUGUAGGAUAUCGAUGUCCUCGGACAUCGAGAAGGACGUACAUGAGGAUCACCCAUGUAACUUGCAUG			63.8	84.9
CCUCCACAUGAGGAUCACCCAUGUCAGGAUAUCGUGUGUUUUUUUUCGGUCUUUCGUGCGAGAAGGGACGUCUU			30.5	33.8
AAUGGCUGAGGAUAUACACUCACGUCUAAAAGGUUCAAAUGACAUGAGGAUCACCCAUGUAGAAGGCAGCCCGA				50.2
UUACCUUAUGAGAAGGCGAUCAUGAAACAUGAUCGAGGAUAUCAUGUAAACAUGAGGAUCACCCAUGUAUGGGUAUUAUGGUAC	86.6	27.8		
GAGUGGAAGUAAGGAUAUAUAAUGAUAAUCACAGUAGAAGGUACUAACAUGAGGAUCACCCAUGUAGGACUAUACCAGAGAGGG	17.4	16		
CGCAACAUACAGAAGGAGUUAUUGAGAGGUUUACUAGGAUAUGUUCACAUGAGGAUCACCCAUGUCGUUUGGUUUUUUGUUGCG			18.4	11.2
AAUUCGUUCUAGAAGGUGCAUUUGUUAAACGUGCAAGGAUAUAGACAUGAGGAUCACCCAUGUCUAUGAGACAUCGGCCUCCUG			5.33	8.23
GGUGGCGUGAUAACGCUAGAUAUAACAUGAGGAUCACCCAUGUAGGAUAUCCCGCCGUGAGGGCGGGAGAAGGACAACCGAUGG			37.1	34.9
CAGGUAGACUGAGGAUAUACACAAAACAGCUAGUCUAUCUAGCUGAUCACAUGAGGAUCACCCAUGUAGAAGGCAGUCUGCCUG			19.2	55.2
CUGUUCCGUGUAGGAUAUGCAUAUUCCCAUUAUGCAGAAGGACAUGAGGAUCACCCAUGUAUGUUAUUAUCAUGUGUUACAUGC			44.4	453
AACGGGUGGGUAGGAUAUGGCUAUGUCUCAUUGCUAGAAGGACCAGCUACUACAUGAGGAUCACCCAUGUCGUAGUGCACCCAG	20.5	6.04		
UAUAUGUCAGGAUAUUAGUUGUGUUAGAAUUUAUCUUCUGCUGAGAAGGGACAUGAGGAUCACCCAUGUUCCUC			14.5	16
AAUAACAGAGGAUAUACUAUUUUAUGUGUUUGUUAUUUUGAACAUGAGGAUCACCCAUGUAGAAGGCUGAAUGA			27.7	28
GUGGCAUGAGGAUAUCGAGGUUAGUACAUGAGGAUCACCCAUGUUAUCCAGGUGUCGGUUCGAGAAGGCAUGGCAC			326	302
